Measured values taken from ChEMBL document CHEMBL1134845, “Syntheses and biological activities of a novel group of steroidal derived inhibitors for human Cdc25A protein phosphatase” (J Med Chem, 2001).

Columns and labels:
[1] = biological target: T1, M-phase inducer phosphatase 1 (Homo sapiens, UniProt P30304); assay: (§1) Inhibitory activity tested against cell division cycle 25A (assay using fluorescein diphosphate (FDP) as substrate)
T1 sequence (P30304 whole entry): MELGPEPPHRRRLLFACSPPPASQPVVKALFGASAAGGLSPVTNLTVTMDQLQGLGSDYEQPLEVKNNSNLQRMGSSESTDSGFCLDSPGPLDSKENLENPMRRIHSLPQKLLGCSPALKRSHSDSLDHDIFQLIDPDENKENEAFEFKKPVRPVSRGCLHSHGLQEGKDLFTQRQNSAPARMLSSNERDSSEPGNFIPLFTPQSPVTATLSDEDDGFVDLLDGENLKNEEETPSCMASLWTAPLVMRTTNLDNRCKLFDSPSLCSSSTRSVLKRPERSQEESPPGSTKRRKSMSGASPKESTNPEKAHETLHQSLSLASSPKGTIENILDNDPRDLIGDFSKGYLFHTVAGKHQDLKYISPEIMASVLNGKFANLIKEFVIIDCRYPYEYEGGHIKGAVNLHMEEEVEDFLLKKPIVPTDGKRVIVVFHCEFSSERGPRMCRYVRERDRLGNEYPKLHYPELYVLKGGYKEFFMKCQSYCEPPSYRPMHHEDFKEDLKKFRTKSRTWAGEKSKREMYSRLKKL
How it was run: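 Recombinant human GST-Cdc25A fusion protein, each batch calibrated so that FDP was dephosphorylated linearly over 20 min. Fluorescein diphosphate was the substrate. Reactions ran 15 min at 25 °C in the dark and were stopped with sodium orthovanadate. IC50 came from at least two independent runs, each in triplicate.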

[2] = biological target: T2, M-phase inducer phosphatase 1 (Homo sapiens) (UniProt P30304); assay: as §1; details: concentration not given here
T2 sequence (whole entry): T1 sequence (P30304 whole entry)
How it was run: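 Recombinant human GST-Cdc25A fusion protein, each batch calibrated so that FDP was dephosphorylated linearly over 20 min. Fluorescein diphosphate was the substrate. Reactions ran 15 min at 25 °C in the dark and were stopped with sodium orthovanadate. Fluorescein monophosphate was read at 485 nm excitation and 530 nm emission. IC50 came from at least two independent runs, each in triplicate.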

786-0 [3] = assay: Growth inhibitory activity was determined against 786-0 cancer cell line of renal cancer; type: functional; details: Homo sapiens
How it was run: (§2)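 NCI 60 human tumour cell line screen run at the National Cancer Institute. Cell growth and viability read with the protein stain sulforhodamine B, which binds basic amino acids of cells left attached after washing. […] MG MID is the mean GI50 calculated over all panels.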

A549 = assay: Growth inhibitory activity was determined against A549/ATCC cancer cell line of non-small cell lung cancer; type: functional, Homo sapiens; details: Homo sapiens, A549; how it was run: as §2
COLO 205 = assay: Growth inhibitory activity was determined against COLO 205 cancer cell line colon cancer; type: functional, Homo sapiens; details: Homo sapiens, COLO 205; how it was run: as §2
HT-29 = assay: Growth inhibitory activity was determined against HT-29 cancer cell line colon cancer; type: functional, Homo sapiens; details: Homo sapiens, HT-29; how it was run: as §2
LOX IMVI = assay: Growth inhibitory activity was determined against LOX IMVI cancer cell line of melanoma; type: functional, Homo sapiens; details: Homo sapiens, LOX IMVI; how it was run: as §2
NCI-H23 = assay: Growth inhibitory activity was determined against NCI-H23 cancer cell line of non-small cell lung cancer; type: functional, Homo sapiens; details: Homo sapiens, NCI-H23; how it was run: as §2
NCI-H522 = assay: Growth inhibitory activity was determined against NCI-H522 cancer cell line of non-small cell lung cancer; type: functional; details: Homo sapiens; how it was run: as §2
NCI/ADR-RES = assay: Growth inhibitory activity was determined against NCI/ADR-RES cancer cell line of Breast cancer; type: functional, Homo sapiens; details: Homo sapiens, NCI/ADR-RES; how it was run: as §2
OVCAR-8 = assay: Growth inhibitory activity was determined against OVCAR-8 cancer cell line of Ovarian cancer; type: functional; details: Homo sapiens; how it was run: as §2
SN12C [4] = assay: Growth inhibitory activity was determined against SN12C cancer cell line of renal cancer; type: functional; details: Homo sapiens; how it was run: as §2
SF-539 = assay: Growth inhibitory activity was determined against SF-539 cancer cell line of CNS cancer; type: functional; details: Homo sapiens; how it was run: as §2
SF-268 = assay: Growth inhibitory activity was determined against SF-268 cancer cell line of CNS cancer; type: functional; details: Homo sapiens; how it was run: as §2
SK-MEL-5 = assay: Growth inhibitory activity was determined against SK-MEL-5 cancer cell line of melanoma; type: functional, Homo sapiens; details: Homo sapiens, SK-MEL-5; how it was run: as §2
UO-31 [5] = assay: Growth inhibitory activity was determined against UO-31 cancer cell line of renal cancer; type: functional; details: Homo sapiens; how it was run: as §2
U-251 = assay: Growth inhibitory activity was determined against U-251 cancer cell line of CNS cancer; type: functional; details: Homo sapiens; how it was run: as §2
PC-3 = assay: Growth inhibitory activity was determined against PC-3 cancer cell line of Prostate cancer; type: functional; details: Homo sapiens; how it was run: as §2
T47D = assay: Growth inhibitory activity was determined against T-47D cancer cell line of Breast cancer; type: functional, Homo sapiens; details: Homo sapiens, T47D; how it was run: as §2
OVCAR-3 = assay: Growth inhibitory activity was determined against OVCAR-3 cancer cell line of Ovarian cancer; type: functional; details: Homo sapiens; how it was run: as §2
BT-549 (Homo sapiens) = assay: Growth inhibitory activity was determined against BT-549 cancer cell line of Breast cancer; details: Homo sapiens, BT-549
786-0 [6] = assay: Growth inhibitory activity was determined against 786-0 cancer cell line of Renal cancer; type: functional; details: Homo sapiens; how it was run: as §2
HCC 2998 = assay: Growth inhibitory activity was determined against HCC2998 cancer cell line colon cancer; type: functional, Homo sapiens; details: Homo sapiens, HCC 2998; how it was run: as §2
SN12C [7] = assay: Growth inhibitory activity was determined against SN12C cancer cell line of Renal cancer; type: functional; details: Homo sapiens; how it was run: as §2
UO-31 [8] = assay: Growth inhibitory activity was determined against UO-31 cancer cell line of Renal cancer; type: functional; details: Homo sapiens; how it was run: as §2

Structure (SMILES): CC(C)CCC[C@@H](C)[C@H]1CC[C@H]2[C@@H]3CC[C@H]4C[C@@H](O/C(S)=N\c5ccccc5)CC[C@]4(C)[C@H]3CC[C@]12C
- IC50 [1]: 2.1 µM

Structure (SMILES): CC(C)CCC[C@@H](C)[C@H]1CC[C@H]2[C@H](CC(=O)O)[C@@H]([C@@]3(C)CCC=CC3=O)CC[C@]12C
- IC50 [1]: 9.5 µM

Structure (SMILES): C/C(=C/CCCC#N)[C@H]1CC[C@]2(C)[C@@H](C(C)CCCC(C)C)CC[C@H]2[C@@H]1CC(=O)O (some centres not stated)
- IC50 [1]: 2.4 µM

Structure (SMILES): CC(C)CCC[C@@H](C)[C@H]1CC[C@H]2[C@@H]3CC[C@H]4CC(NCCCC(=O)O)CC[C@]4(C)[C@H]3CC[C@]12C (some centres not stated)
- inhibition [2]: 16%

Structure (SMILES): CC(C)CCC[C@@H](C)[C@H]1CC[C@H]2[C@@H]3CC[C@H]4C[C@@H](O/C(S)=N\c5cccc6ccccc56)CC[C@]4(C)[C@H]3CC[C@]12C
- inhibition [2]: 19%

Structure (SMILES): CC(C)CCC[C@@H](C)[C@H]1CC[C@H]2[C@@H]3CC(=O)O[C@@](C)(CC/C=C\C#N)[C@H]3CC[C@]12C
- IC50 [1]: > 50 µM

Structure (SMILES): CC(C)CCC[C@@H](C)[C@H]1CC[C@H]2[C@@H]3CC[C@H]4C[C@@H](OCC(=O)O)CC[C@]4(C)[C@H]3CC[C@]12C
- IC50 [1]: 0.7 µM

Structure (SMILES): CC(C)CCC[C@@H](C)[C@H]1CC[C@H]2[C@@H]3CC[C@H]4C[C@@H](OC(=S)SCC(=O)O)CC[C@]4(C)[C@H]3CC[C@]12C
- IC50 [1]: 0.9 µM

Structure (SMILES): CC(C)CCC[C@@H](C)[C@H]1CC[C@H]2[C@@H]3CC[C@H]4C[C@@H](OC(=S)SCC(=O)c5ccccc5)CC[C@]4(C)[C@H]3CC[C@]12C
- IC50 [1]: > 100 µM

Structure (SMILES): C=C(CCC(CC#N)OCC)[C@H]1CC[C@]2(C)[C@@H](C(C)CCCC(C)C)CC[C@H]2[C@@H]1CC(=O)O (some centres not stated)
- IC50 [1]: 2.9 µM

Structure (SMILES): CC(=O)OC1CC[C@](C)([C@H]2CC[C@]3(C)[C@@H]([C@H](C)CCCC(C)C)CC[C@H]3[C@@H]2CC(=O)O)C(=O)C1 (some centres not stated)
- IC50 [1]: 9.3 µM

Structure (SMILES): CCOC(=O)CSC(=S)O[C@H]1CC[C@@]2(C)[C@@H](CC[C@@H]3[C@@H]2CC[C@]2(C)[C@@H]([C@H](C)CCCC(C)C)CC[C@@H]32)C1
- IC50 [1]: > 100 µM

Structure (SMILES): CCOC(=O)C(C)SC(=S)O[C@H]1CC[C@@]2(C)[C@@H](CC[C@@H]3[C@@H]2CC[C@]2(C)[C@@H]([C@H](C)CCCC(C)C)CC[C@@H]32)C1 (some centres not stated)
- IC50 [1]: > 100 µM

Structure (SMILES): COC(CC#N)CC[C@@]1(C)OC(=O)C[C@H]2[C@@H]3CC[C@H]([C@H](C)CCCC(C)C)[C@@]3(C)CC[C@@H]21 (some centres not stated)
- IC50 [1]: 10.5 µM

Structure (SMILES): C/C(=C/C/C=C\C#N)[C@H]1CC[C@]2(C)[C@@H](C(C)CCCC(C)C)CC[C@H]2[C@@H]1CC(=O)O (some centres not stated)
- IC50 [1]: 36.3 µM

Structure (SMILES): CCOC(=O)CC(=O)CSC(=S)O[C@H]1CC[C@@]2(C)[C@@H](CC[C@@H]3[C@@H]2CC[C@]2(C)[C@@H]([C@H](C)CCCC(C)C)CC[C@@H]32)C1
- IC50 [1]: > 100 µM

Structure (SMILES): CC(C)CCC[C@@H](C)[C@H]1CC[C@H]2[C@@H]3CC(=O)N4C(=O)C=CCC[C@]4(C)[C@H]3CC[C@]12C
- GI50 (786-0 [3]): 1.44 µM
- GI50 (A549): 4.27 µM
- GI50 (COLO 205): 4.76 µM
- GI50 (HT-29): 2.63 µM
- GI50 (LOX IMVI): 0.84 µM
- GI50 (NCI-H23): 4.85 µM
- GI50 (NCI-H522): 6.1 µM
- GI50 (NCI/ADR-RES): 6.05 µM
- GI50 (OVCAR-8): 1.97 µM
- GI50 (SN12C [4]): 3.46 µM
- GI50 (SF-539): 4.46 µM
- GI50 (SF-268): > 25 µM
- GI50 (SK-MEL-5): 4.37 µM
- GI50 (UO-31 [5]): 2.95 µM
- GI50 (U-251): 3.46 µM
- GI50 (PC-3): 4.22 µM
- GI50 (T47D): 4.09 µM
- GI50 (OVCAR-3): 4 µM
- GI50 (BT-549 (Homo sapiens)): 5.07 µM

Structure (SMILES): CC(C)CCCC(C)[C@H]1CC[C@H]2[C@H](CC(=O)O)[C@@H](C(C)CCCCC#N)CC[C@]12C (stereo in doubt; 21)
- GI50 (786-0 [6]): 8.45 µM
- GI50 (A549): 5.09 µM
- GI50 (COLO 205): 5.29 µM
- IC50 [1]: 2.2 µM
- GI50 (HT-29): 4.69 µM
- GI50 (HCC 2998): 5.36 µM
- GI50 (LOX IMVI): 4.86 µM
- GI50 (NCI-H23): 5.27 µM
- GI50 (NCI-H522): > 25 µM
- GI50 (NCI/ADR-RES): 5.34 µM
- GI50 (OVCAR-8): 4.88 µM
- GI50 (SN12C [7]): 6.05 µM
- GI50 (SF-539): 10.8 µM
- GI50 (SF-268): > 25 µM
- GI50 (SK-MEL-5): 7.04 µM
- GI50 (UO-31 [8]): 9.97 µM
- GI50 (PC-3): 7.15 µM
- GI50 (T47D): 6.69 µM
- GI50 (OVCAR-3): 5.25 µM
- GI50 (BT-549 (Homo sapiens)): 5.16 µM

Structure (SMILES): CC(C)CCC[C@@H](C)[C@H]1CC[C@H]2[C@H](CC(=O)O)[C@@H]([C@@]3(C)CC=CCC3=O)CC[C@]12C
- IC50 [1]: 5.8 µM

Structure (SMILES): CC(C)CCC[C@@H](C)[C@H]1CC[C@H]2[C@@H]3CC[C@H]4C[C@@H](OC(=O)Nc5ccccc5)CC[C@]4(C)[C@H]3CC[C@]12C
- inhibition [2]: 18%
